From ChEMBL document CHEMBL4049452 (J Med Chem, 2017)

Experiments:
Glucagon receptor = Glucagon receptor (Homo sapiens, UniProt P47871); test: Agonist activity at human glucagon receptor expressed in HEK293 cells assessed as cAMP accumulation after 30 mins by HTRF assay; format: functional, cell-based
[1] = AUC in C57/BL6 mouse at 1 mg/kg, sc by LC-MS/MS analysis; format: ADME, organism-based; conditions: in vivo
Procedure, shortened: (§1)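 Female C57/Bl6 mice given single 1 mg/kg sc dose; animals sacrificed and blood collected at 0.083, 0.25, 1, 2, 4, 8, 16 and 24 h. Plasma analysed by LC-MS/MS after protein precipitation; parameters from mean plasma concentrations by noncompartmental analysis.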

[2] = Half life in C57/BL6 mouse at 1 mg/kg, sc by LC-MS/MS analysis; format: ADME, organism-based; conditions: in vivo; procedure, shortened: as §1
[3] = Tmax in C57/BL6 mouse at 1 mg/kg, sc by LC-MS/MS analysis; format: ADME, organism-based; conditions: in vivo; procedure, shortened: as §1
[4] = Cmax in C57/BL6 mouse at 1 mg/kg, sc by LC-MS/MS analysis; format: ADME, organism-based; design: dose 1 mg/kg, route subcutaneous; conditions: in vivo; procedure, shortened: as §1
[5] = molecular target: Glucagon-like peptide 1 receptor (Homo sapiens, UniProt P43220); test: Agonist activity at human GLP-1 receptor expressed in HEK293 cells assessed as cAMP accumulation after 30 mins by HTRF assay; format: functional, cell-based
Sequence of Glucagon-like peptide 1 receptor (P43220 whole entry): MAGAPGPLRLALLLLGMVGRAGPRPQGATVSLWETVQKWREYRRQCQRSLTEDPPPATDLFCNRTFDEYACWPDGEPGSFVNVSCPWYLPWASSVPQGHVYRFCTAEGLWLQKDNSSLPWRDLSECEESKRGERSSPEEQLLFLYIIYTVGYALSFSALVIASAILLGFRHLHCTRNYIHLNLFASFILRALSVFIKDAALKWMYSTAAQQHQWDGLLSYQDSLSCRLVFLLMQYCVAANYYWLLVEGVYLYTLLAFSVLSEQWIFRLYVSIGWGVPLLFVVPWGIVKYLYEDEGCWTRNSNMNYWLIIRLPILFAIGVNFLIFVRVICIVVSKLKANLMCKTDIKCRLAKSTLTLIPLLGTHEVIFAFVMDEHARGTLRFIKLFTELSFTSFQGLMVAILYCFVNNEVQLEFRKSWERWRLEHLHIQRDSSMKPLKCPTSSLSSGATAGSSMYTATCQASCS

Sequence of Glucagon receptor (P47871 whole entry): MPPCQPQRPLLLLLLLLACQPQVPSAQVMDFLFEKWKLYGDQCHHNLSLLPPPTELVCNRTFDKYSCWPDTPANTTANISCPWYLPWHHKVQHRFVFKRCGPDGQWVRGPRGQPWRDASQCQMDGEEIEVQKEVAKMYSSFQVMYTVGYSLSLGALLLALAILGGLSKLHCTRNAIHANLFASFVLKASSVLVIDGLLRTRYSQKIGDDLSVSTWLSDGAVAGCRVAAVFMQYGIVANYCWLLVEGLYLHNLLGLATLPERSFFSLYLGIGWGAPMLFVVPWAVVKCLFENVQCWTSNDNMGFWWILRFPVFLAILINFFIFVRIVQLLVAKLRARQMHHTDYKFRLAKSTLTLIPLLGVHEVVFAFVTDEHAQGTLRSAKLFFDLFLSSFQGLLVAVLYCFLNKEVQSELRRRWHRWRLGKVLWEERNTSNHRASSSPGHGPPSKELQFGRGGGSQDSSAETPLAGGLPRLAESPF

Compound | EC50 (Glucagon receptor) [nM] | AUC [1] [µg·h/mL] | half-life [2] [h] | Tmax [3] [h] | Cmax [4] [µg/mL] | EC50 [5] [nM]
CCCCCCCCCCCCCCCC(=O)N[C@@H](CCC(=O)NCCCC[C@H](NC(=O)[C@H](CO)NC(=O)[C@@H]1CCCN1C(=O)[C@@H]1CCCN1C(=O)[C@@H]1CCCN1C(=O)[C@H](C)NC(=O)CNC(=O)[C@H](CO)NC(=O)[C@H](CO)NC(=O)[C@@H]1CCCN1C(=O)CNC(=O)CNC(=O)[C@H](CC(N)=O)NC(=O)[C@H](CCCCN)NC(=O)[C@H](CC(C)C)NC(=O)[C@H](Cc1c[nH]c2ccccc12)NC(=O)[C@H](CCC(=O)O)NC(=O)[C@@H](NC(=O)[C@H](Cc1ccccc1)NC(=O)[C@H](CC(=O)O)NC(=O)[C@H](CCC(N)=O)NC(=O)[C@H](C)NC(=O)[C@H](CCCNC(=N)N)NC(=O)[C@H](CCCNC(=N)N)NC(=O)[C@H](CO)NC(=O)[C@H](CC(=O)O)NC(=O)[C@H](CCSC)NC(=O)[C@H](CCC(N)=O)NC(=O)[C@H](CCCCN)NC(=O)[C@H](CO)NC(=O)[C@H](CC(C)C)NC(=O)[C@H](CC(=O)O)NC(=O)[C@H](CO)NC(=O)[C@@H](NC(=O)[C@H](Cc1ccccc1)NC(=O)[C@@H](NC(=O)CNC(=O)[C@H](CCC(N)=O)NC(=O)[C@H](CO)NC(=O)[C@@H](N)Cc1cnc[nH]1)[C@@H](C)O)[C@H](C)O)[C@@H](C)CC)C(N)=O)C(N)=O | 0.0062 | 17 | 2.2 | 2 | 3.45 | 0.0052
CC[C@H](C)[C@H](NC(=O)[C@H](Cc1ccccc1)NC(=O)[C@H](CC(C)C)NC(=O)[C@H](CCCNC(=N)N)NC(=O)[C@@H](NC(=O)[C@H](CCCNC(=N)N)NC(=O)[C@H](CCCNC(=N)N)NC(=O)[C@H](CO)NC(=O)[C@H](CC(=O)O)NC(=O)[C@H](CCSC)NC(=O)[C@H](CCC(N)=O)NC(=O)[C@H](CCCCN)NC(=O)[C@H](CO)NC(=O)[C@H](CC(C)C)NC(=O)[C@H](CC(=O)O)NC(=O)[C@H](CO)NC(=O)[C@@H](NC(=O)[C@H](Cc1ccccc1)NC(=O)[C@@H](NC(=O)CNC(=O)[C@H](CCC(=O)O)NC(=O)CNC(=O)[C@@H](N)Cc1cnc[nH]1)[C@@H](C)O)[C@@H](C)O)C(C)C)C(=O)N[C@@H](CCC(=O)O)C(=O)N[C@@H](Cc1c[nH]c2ccccc12)C(=O)N[C@@H](CC(C)C)C(=O)N[C@@H](CCCCN)C(=O)N[C@@H](CC(N)=O)C(=O)NCC(=O)NCC(=O)N1CCC[C@H]1C(=O)N[C@@H](CO)C(=O)N[C@@H](CO)C(=O)NCC(=O)N[C@@H](C)C(=O)N1CCC[C@H]1C(=O)N1CCC[C@H]1C(=O)N1CCC[C@H]1C(=O)N[C@@H](CO)C(N)=O | 58000 | – | – | – | – | 0.0018
CCCCCCCCCCCCCCCC(=O)N[C@@H](CCC(=O)NCCCC[C@H](NC(=O)[C@@H]1CCCN1C(=O)[C@@H]1CCCN1C(=O)[C@@H]1CCCN1C(=O)[C@H](C)NC(=O)CNC(=O)[C@H](CO)NC(=O)[C@H](CO)NC(=O)[C@@H]1CCCN1C(=O)CNC(=O)CNC(=O)[C@H](CC(N)=O)NC(=O)[C@H](CCCCN)NC(=O)[C@H](CC(C)C)NC(=O)[C@H](Cc1c[nH]c2ccccc12)NC(=O)[C@H](CCC(=O)O)NC(=O)[C@@H](NC(=O)[C@H](Cc1ccccc1)NC(=O)[C@H](CC(=O)O)NC(=O)[C@H](CCC(N)=O)NC(=O)[C@H](C)NC(=O)[C@H](CCCNC(=N)N)NC(=O)[C@H](CCCNC(=N)N)NC(=O)[C@H](CO)NC(=O)[C@H](CC(=O)O)NC(=O)[C@H](CCSC)NC(=O)[C@H](CCC(N)=O)NC(=O)[C@H](CCCCN)NC(=O)[C@H](CO)NC(=O)[C@H](CC(C)C)NC(=O)[C@H](CC(=O)O)NC(=O)[C@H](CO)NC(=O)[C@@H](NC(=O)[C@H](Cc1ccccc1)NC(=O)[C@@H](NC(=O)CNC(=O)[C@H](CCC(N)=O)NC(=O)[C@H](CO)NC(=O)[C@@H](N)Cc1cnc[nH]1)[C@@H](C)O)[C@@H](C)O)[C@@H](C)CC)C(N)=O)C(N)=O | 0.0063 | – | – | – | – | 0.0058
CC[C@H](C)[C@H](NC(=O)[C@H](Cc1ccccc1)NC(=O)[C@H](CC(C)C)NC(=O)[C@H](CCCNC(=N)N)NC(=O)[C@@H](NC(=O)[C@H](C)NC(=O)[C@H](CCC(=O)O)NC(=O)[C@H](CCC(=O)O)NC(=O)[C@H](CCC(=O)O)NC(=O)[C@H](CCSC)NC(=O)[C@H](CCC(N)=O)NC(=O)[C@H](CCCCN)NC(=O)[C@H](CO)NC(=O)[C@H](CC(C)C)NC(=O)[C@H](CC(=O)O)NC(=O)[C@H](CO)NC(=O)[C@@H](NC(=O)[C@H](Cc1ccccc1)NC(=O)[C@@H](NC(=O)CNC(=O)[C@H](CCC(=O)O)NC(=O)CNC(=O)[C@@H](N)Cc1cnc[nH]1)[C@@H](C)O)[C@@H](C)O)C(C)C)C(=O)N[C@@H](CCC(=O)O)C(=O)N[C@@H](Cc1c[nH]c2ccccc12)C(=O)N[C@@H](CC(C)C)C(=O)N[C@@H](CCSC)C(=O)N[C@@H](CC(N)=O)C(=O)N[C@H](C(=O)N[C@@H](CCCCN)C(=O)N[C@@H](CCCNC(=N)N)C(=O)N[C@@H](CC(N)=O)C(=O)N[C@@H](CCCNC(=N)N)C(=O)NCC(=O)N[C@@H](C)C(=O)N1CCC[C@H]1C(=O)N1CCC[C@H]1C(=O)N1CCC[C@H]1C(=O)N[C@@H](CO)C(N)=O)[C@@H](C)O | > 100000 | – | – | – | – | 0.0012
H-HGEGTFTSDLSKQMDSRRAQDFVEWLKNGGPSSGAPPPS-NH2 | 10000 | – | – | – | – | 0.0222
H-HGEGTFTSDLSKQMDSRRAQDFVQWLKNGGPSSGAPPPS-NH2 | 42000 | – | – | – | – | 0.0558
H-HSEGTFTSDLSKQMDSRRAQDFIEWLKNGGPSSGAPPPS-NH2 | 170 | – | – | – | – | –
H-HSQGTFTSDLSKQMDSRRAQDFIEWLKNG-NH2 | 0.0019 | – | – | – | – | 0.0082
H-HSQGTFTSDLSKQMDSRRAQDFIEWLKNGGPSS-NH2 | 0.0089 | – | – | – | – | 0.0153
H-HSQGTFTSDLSKQMDSRRAQDFIEWLKNGGPSSNNIA-NH2 | 0.0156 | – | – | – | – | 0.0172
H-HSQGTFTSDLSKQMEEEAVRLFIEWLMNTKRNRGAPPPS-NH2 | 1.24 | – | – | – | – | 0.0022
